Measured values reported in ChEMBL document CHEMBL2375279, “Synthesis and biological evaluation of helioxanthin analogues” (Bioorg Med Chem, 2013).
The source made the active and inactive calls. The calls are words filed in the database; no cut-off is given here.

Columns and labels:
[1] = Cytotoxicity against human HepA2 cells after 2 days by MTT assay; type: cell-based
Summary of the method: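 HepA2 cells were seeded in DMEM with 10% FCS, attached for 24 h, washed with PBS pH 7.0, and then exposed to various compound concentrations in serum-free DMEM for 48 h. Viable cell number in each well was then determined by MTT assay.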

[2] = tested on: Hepatitis B virus; test: Antiviral activity against Hepatitis B virus infected in human HepA2 cells assessed as inhibition of viral surface antigen production after 2 days by enzyme immunoassay; type: functional, organism-based; details: for EC50: HepA2, 48 h
Summary of the method: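 HepA2 cells (HepG2 transfected with two tandem HBV genome repeats, secreting HBsAg) were seeded at 3 × 10^4 per well (96-well) or 1 × 10^5 per well (24-well) in DMEM with 10% FCS for 24 h. They were washed twice with PBS pH 7.0 and treated with graded concentrations in serum-free DMEM for 48 h. Medium HBsAg was measured by enzyme immunoassay. EC50 is the concentration giving 50% of untreated HBsAg. Mean ± S.D., n = 3.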

[3] = tested on: Hepatitis B virus; test: Antiviral activity against Hepatitis B virus infected in human 1.3ES2 cells assessed as reduction of middle/major HBsAg mRNA level after 48 hrs by Northern blot analysis; type: functional, organism-based
Summary of the method: (§1)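 1.3ES2 cells were grown to confluence in DMEM with 10% FCS, then switched to serum-free DMEM containing compound (0, 1.0 or 5.0 µM) for 48 h. Total RNA was extracted by phenol/guanidinium isothiocyanate, denatured in 2.2 M formaldehyde and run on a 1.2% agarose formaldehyde gel. It was blotted to nylon and probed with a 32P full-length HBV probe. The 3.5 kb and 2.4/2.1 kb bands were normalized to GAPDH.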

[4] = tested on: Hepatitis B virus; test: Antiviral activity against Hepatitis B virus infected in human HepA2 cells assessed as inhibition of viral core promoter activity at 0.03 uM after 24 hrs by luciferase reporter gene assay; details: HepA2, 24 h
[5] = tested on: Hepatitis B virus; test: Antiviral activity against Hepatitis B virus infected in human 1.3ES2 cells assessed as reduction of HBeAg mRNA and pregenomic RNA level after 48 hrs by Northern blot analysis; type: functional, organism-based; summary of the method: as §1
[6] = tested on: Hepatitis B virus; test: Antiviral activity against Hepatitis B virus infected in human HepA2 cells assessed as inhibition of viral core promoter activity after 24 hrs by luciferase reporter gene assay
[7] = tested on: Hepatitis B virus; test: Antiviral activity against Hepatitis B virus infected in human 1.3ES2 cells assessed as reduction of large HBsAg mRNA level after 48 hrs by Northern blot analysis; type: functional, organism-based; summary of the method: as §1
[8] = tested on: Hepatitis B virus; test: Antiviral activity against Hepatitis B virus infected in human 1.3ES2 cells assessed as inhibition of viral DNA replication after 72 hrs by RT-PCR analysis; type: functional, organism-based
Summary of the method: (§2)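 1.3ES2 cells (HepG2 clone stably carrying a 1.3-fold HBV ayw genome) were seeded in 100 mm dishes, then exposed to compound (0, 1.0 or 5.0 µM) in serum-free DMEM for 72 h. Virion-associated HBV DNA in the medium was quantified by real-time PCR against a plasmid standard curve (10^3–10^7 copies), with 45 cycles of 95 °C 12 s and 54 °C 20 s. Mean ± S.D., n = 3.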

[9] = tested on: Hepatitis B virus; test: Antiviral activity against Hepatitis B virus infected in human 1.3ES2 cells assessed as inhibition of viral DNA replication at 5 uM after 72 hrs by RT-PCR analysis; type: functional, organism-based; summary of the method: as §2
[10] = tested on: Hepatitis B virus; test: Antiviral activity against Hepatitis B virus infected in human 1.3ES2 cells assessed as reduction of viral RNA level at 5 uM after 48 hrs by Northern blot analysis; type: functional, organism-based; summary of the method: as §1
[11] = tested on: Hepatitis B virus; test: Antiviral activity against Hepatitis B virus infected in human HepA2 cells assessed as inhibition of viral core promoter activity at 3 uM after 24 hrs by luciferase reporter gene assay; details: HepA2, 24 h

EC50 [2] [µM]	SMILES	CC50 at 48 h [1] [µM]	further results
> 12.5	CCCCCC(=O)OCc1cc2ccc3c(c2c(-c2ccc(OC)c(OC(=O)CCCCC)c2)c1COC(=O)CCCCC)OCO3	> 12.5	–
> 6	CCCCCCCCOC(=O)CN1Cc2c(cc3ccc4c(c3c2-c2ccc3c(c2)OCO3)OCO4)C1=O	> 12.5	–
3.7	COc1ccc(-c2c(CO)c(COC(C)=O)cc3ccc4c(c23)OCO4)cc1OC	> 12.5	–
> 12.5	COc1cc(-c2c(COC(C)=O)c(COC(C)=O)cc3ccc4c(c23)OCO4)ccc1O	> 12.5	–
3.33	CCCCCC(=O)OCc1cc2ccc3c(c2c(-c2ccc(OC)c(O)c2)c1COC(=O)CCCCC)OCO3	> 12.5	–
> 6	COc1ccc(-c2c3c(cc4ccc5c(c24)OCO5)C(=O)OC3)cc1OC	–	–
> 6	O=C1c2cc3ccc4c(c3c(-c3ccc5c(c3)OCO5)c2CN1CCO)OCO4	> 12.5	–
> 12.5	OCc1cc2ccc3c(c2c(-c2ccc(O)c(O)c2)c1CO)OCO3	> 12.5	–
0.67	COc1ccc(-c2c(CO)c(CO)cc3ccc4c(c23)OCO4)cc1O	> 12.5	–
2.73	COc1cc(-c2c(CO)c(CO)cc3ccc4c(c23)OCO4)ccc1O	> 12.5	–
> 12.5	CCCCCC(=O)OCc1cc2ccc3c(c2c(-c2ccc(OC)c(OC)c2)c1CO)OCO3	> 12.5	–
> 12.5	CC(=O)OCc1cc2ccc3c(c2c(-c2ccc(O)c(OC(C)=O)c2)c1COC(C)=O)OCO3	> 12.5	–
0.49	COc1ccc(-c2c(CO)c(COC(C)=O)cc3ccc4c(c23)OCO4)cc1O	> 12.5	–
–	COc1cc(-c2c3c(cc4ccc5c(c24)OCO5)C(=O)OC3)ccc1O	> 12.5	–
3.03	COc1ccc(-c2c(COC(C)=O)c(COC(C)=O)cc3ccc4c(c23)OCO4)cc1OC	> 12.5	–
> 6	O=C(O)CN1Cc2c(cc3ccc4c(c3c2-c2ccc3c(c2)OCO3)OCO4)C1=O	> 12.5	–
0.06	COc1ccc(-c2c3c(cc4ccc5c(c24)OCO5)C(=O)OC3)cc1OC(C)=O	> 12.5	Activity [3]: Dose-dependent effect; inhibition at 0.03 µM [4]: 40%; Activity [5]: Dose-dependent effect; inhibition [6]: Dose-dependent effect; Activity [7]: Dose-dependent effect; inhibition [8]: Dose-dependent effect; inhibition [2]: Dose-dependent effect
> 12.5	COc1cc(-c2c(CO)c(COC(C)=O)cc3ccc4c(c23)OCO4)ccc1O	> 12.5	–
> 6	COc1cc(-c2c3c(cc4ccc5c(c24)OCO5)C(=O)OC3)ccc1OC(C)=O	> 12.5	inhibition [9]: inactive; Activity [10]: inactive
1.9	CCCCCC(=O)OCc1cc2ccc3c(c2c(-c2ccc4c(c2)OCO4)c1COC(=O)CCCCC)OCO3	> 12.5	–
> 12.5	CC(=O)Oc1cc(-c2c3c(cc4ccc5c(c24)OCO5)C(=O)OC3)ccc1OCCCCCCCCC#N	> 12.5	–

EC50 [2] [µM]	SMILES	CC50 at 48 h [1] [µM]	further results
1.9	CCCCCC(=O)OCc1cc2ccc3c(c2c(-c2ccc4c(c2)OCO4)c1CO)OCO3	> 12.5	–
> 12.5	CCCCCC(=O)OCc1cc2ccc3c(c2c(-c2ccc(O)c(O)c2)c1COC(=O)CCCCC)OCO3	> 12.5	–
1.97	CCCCCC(=O)OCc1cc2ccc3c(c2c(-c2ccc(OC)c(O)c2)c1CO)OCO3	> 12.5	–
> 12.5	CC(=O)OCc1cc2ccc3c(c2c(-c2ccc(O)c(O)c2)c1COC(C)=O)OCO3	> 12.5	–
> 12.5	CC(=O)OCc1cc2ccc3c(c2c(-c2ccc(OC(C)=O)c(OC(C)=O)c2)c1COC(C)=O)OCO3	> 12.5	–
–	CC(=O)OCc1cc2ccc3c(c2c(-c2ccc4c(c2)OCO4)c1CO)OCO3	> 12.5	–
0.38	O=C1OCc2c1cc1ccc3c(c1c2-c1ccc2c(c1)OC(F)(F)O2)OCO3	> 12.5	–
0.65	COc1ccc(-c2c(COC(C)=O)c(COC(C)=O)cc3ccc4c(c23)OCO4)cc1OC(C)=O	> 12.5	–
1.74	COc1ccc(-c2c3c(cc4ccc5c(c24)OCO5)COC3=O)cc1O	> 12.5	–
> 12.5	CCCCCOC(=O)CN1Cc2c(cc3ccc4c(c3c2-c2ccc3c(c2)OCO3)OCO4)C1=O	3.05	–
3.94	COc1cc(-c2c3c(cc4ccc5c(c24)OCO5)COC3=O)ccc1O	> 12.5	–
> 6	N#Cc1cc2ccc3c(c2c(-c2ccc4c(c2)OCO4)c1C#N)OCO3	> 12.5	–
> 12.5	COc1ccc(-c2c(CO)c(CO)cc3ccc4c(c23)OCO4)cc1OC	> 12.5	–
2.77	COc1cc(-c2c(COC(C)=O)c(COC(C)=O)cc3ccc4c(c23)OCO4)ccc1OC(C)=O	> 12.5	–
> 12.5	N#CCCCCCCCCOc1ccc(-c2c3c(cc4ccc5c(c24)OCO5)C(=O)OC3)cc1O	> 12.5	–
–	O=C1OCc2c1cc1ccc3c(c1c2-c1ccc2c(c1)OCO2)OCO3 [HELIOXANTHIN]	–	inhibition at 3 µM [11]: 30%
3.4	O=C1OCc2cc3ccc4c(c3c(-c3ccc(O)c(O)c3)c21)OCO4	> 12.5	–
0.86	COC(=O)CN1Cc2c(cc3ccc4c(c3c2-c2ccc3c(c2)OCO3)OCO4)C1=O	> 12.5	–
> 12.5	CCCCCC(=O)OCc1cc2ccc3c(c2c(-c2ccc(O)c(OC)c2)c1COC(=O)CCCCC)OCO3	> 12.5	–
> 6	N#CCCN1Cc2c(cc3ccc4c(c3c2-c2ccc3c(c2)OCO3)OCO4)C1=O	> 12.5	–
